Assay [1] concerns HeLa. Nature of the assay: Induction of lysosomal biosynthesis in human HeLa cells assessed as increase in staining intensity at 40 uM by LysoTracker Red DND-99 staining based assay. The assay is classed as functional, cell-based. To be noted: TDE = time-dependent effect. Put shortly:
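Time course in HeLa cells at 40 μM over five treatment intervals, followed by LysoTracker Red staining. Output is fold induction of staining versus DMSO control. n = 3 independent experiments.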

For assay [2], the system named is HeLa. Nature of the assay: Up regulation of LAMP1 mRNA expression in human HeLa cells at 40 uM after 3 hrs by TRIzol dye based qRT-PCR analysis. The assay is classed as functional, cell-based. (Quantitative PCR measures a nucleic acid by following its amplification.)
Assay [3] deals with HeLa. The experiment in a line: Up regulation of cathepsin B mRNA expression in human HeLa cells at 40 uM after 3 hrs by TRIzol dye based qRT-PCR analysis. The assay is classed as functional, cell-based.
For assay [4], the system named is HeLa. Nature of the assay: Induction of lysosomal biosynthesis in human HeLa cells assessed as increase in staining intensity at 40 uM after 3 hrs by LysoTracker Red DND-99 staining based assay relative to control. The assay is classed as functional. Put shortly:
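HeLa cells given 40 μM for 3 h, then LysoTracker Red staining. Signal intensity is quantified as fold induction relative to DMSO-treated cells. HEP-14 at 40 μM is the positive control. Independent triplicates.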

Assay [5] relates to HeLa. Nature of the assay: Induction of lysosomal biosynthesis in human HeLa cells assessed as increase in staining intensity after 3 hrs by LysoTracker Red DND-99 staining based assay. The assay is classed as functional, cell-based. Put shortly: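 HeLa cells exposed 3 h to 10, 20, 40 and 60 μM test agent, then stained with LysoTracker Red. Lysosome induction is read as fold of LysoTracker Red signal over the DMSO negative control, with HEP-14 as positive control. Three independent experiments.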

Assay [6] has as its system HeLa. The experiment in a line: Up regulation of cathepsin A mRNA expression in human HeLa cells at 40 uM after 3 hrs by TRIzol dye based qRT-PCR analysis. The assay is classed as functional, cell-based.
The test system of assay [7] is HeLa. Nature of the assay: Up regulation of ATP6V0E1 mRNA expression in human HeLa cells at 40 uM after 3 hrs by TRIzol dye based qRT-PCR analysis. The class given is functional, cell-based.

The structures appear in SMILES notation. The source made the active and inactive calls. No cut-off for these calls is given here.

`COc1ccc([C@H](O)C(=O)O[C@@H]2/C(C)=C/[C@@]34O[C@@]3(C[C@@](C)(O)[C@@H]4OC(C)=O)C(=O)[C@H](C)[C@H](OC(C)=O)[C@@H]3[C@H]([C@@H]2OC(C)=O)C3(C)C)cc1`: the Activity entry with HeLa [1] was “Tde”; in the assay on HeLa [4] it was 143.5%; in the assay on HeLa [5], “Dose-dependent effect”. The outcome in the assay with HeLa [2], in the assay with HeLa [3], in the assay with HeLa [6] and with HeLa [7] was Active.
As to `COc1ccc(CC(=O)O[C@@H]2/C(C)=C/[C@@]34O[C@@]3(C[C@H](C)[C@@H]4OC(C)=O)C(=O)[C@H](C)[C@H](OC(C)=O)[C@@H]3[C@H]([C@@H]2OC(C)=O)C3(C)C)cc1`, the figures for the Activity entry in the assay on HeLa [1], in the assay on HeLa [4] and in the assay with HeLa [5] were “Tde”, 140.7% and “Dose-dependent effect”, respectively. The outcome with HeLa [2], in the assay with HeLa [3], with HeLa [6] and with HeLa [7] was Active.
As to `COc1ccc([C@H](O)C(=O)O[C@@H]2/C(C)=C/[C@@]34O[C@@]3(C[C@H](C)[C@@H]4OC(C)=O)C(=O)[C@H](C)[C@H](OC(C)=O)[C@@H]3[C@H]([C@@H]2OC(C)=O)C3(C)C)cc1`, the Activity result in the assay on HeLa [1] was “Tde”; in the assay with HeLa [4] it was 155.9%; in the assay on HeLa [5], “Dose-dependent effect”. Moreover, the result in the assay on HeLa [2], in the assay on HeLa [3], in the assay with HeLa [6] and in the assay on HeLa [7] was Active.

The values are drawn from ChEMBL document CHEMBL4251722, “Identification of Ingol and Rhamnofolane Diterpenoids from Euphorbia resinifera and Their Abilities to Induce Lysosomal Biosynthesis” (2018).
